In ChEMBL document CHEMBL2169868, “Flavone-based novel antidiabetic and antidyslipidemic agents” (J Med Chem, 2012):
Calls of active or inactive are those of the source. The rule behind the calls is not given here.

Experiments:
[1] = Volume of distribution in Sprague-Dawley rat at 10 mg/kg, iv by LC-MS/MS method; assay type: ADME, organism-based; design: dose 10 mg/kg, route intravenous; details: in vivo
Method in brief: (§1)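 Male Sprague−Dawley rats, 225 ± 25 g. Single tail-vein dose of 10 mg/kg in DMF/PG/water (5:4:1), 0.2 μ filtered. Blood drawn from 0.08 to 48 h. Plasma spun at 2000g for 10 min at 4 °C and kept at −60 °C. LC-MS/MS with linear range 0.78−400 ng/mL; noncompartmental parameters.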

Rattus norvegicus [2] = assay: Volume of distribution in Sprague-Dawley rat at 40 mg/kg, po by LC-MS/MS method; assay type: ADME, organism-based; design: dose 40 mg/kg, route oral; details: in vivo
Method in brief: (§2)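 Male Sprague−Dawley rats fasted 10−12 h, then given a single 40 mg/kg oral gavage as an aqueous 0.5% methyl cellulose suspension. Blood drawn from 0.25 to 120 h. Plasma spun at 2000g for 10 min at 4 °C and stored at −60 °C. LC-MS/MS, linear range 0.78−400 ng/mL.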

[3] = Mean residence time in Sprague-Dawley rat at 10 mg/kg, iv by LC-MS/MS method; assay type: ADME, organism-based; design: dose 10 mg/kg, route intravenous; details: in vivo; method in brief: as §1
[4] = Mean residence time in Sprague-Dawley rat at 40 mg/kg, po by LC-MS/MS method; assay type: ADME, organism-based; design: dose 40 mg/kg, route oral; details: in vivo; method in brief: as §2
[5] = Plasma clearance in Sprague-Dawley rat at 10 mg/kg, iv by LC-MS/MS method; assay type: ADME, organism-based; design: dose 10 mg/kg, route intravenous; method in brief: as §1
[6] = Plasma clearance in Sprague-Dawley rat at 40 mg/kg, po by LC-MS/MS method; assay type: ADME, organism-based; design: dose 40 mg/kg, route oral; method in brief: as §2
[7] = Tmax in Sprague-Dawley rat at 40 mg/kg, po by LC-MS/MS method; assay type: ADME, organism-based; design: dose 40 mg/kg, route oral; details: in vivo; method in brief: as §2
[8] = Cmax in Sprague-Dawley rat at 10 mg/kg, iv by LC-MS/MS method; assay type: ADME, organism-based; design: dose 10 mg/kg, route intravenous; details: in vivo; method in brief: as §1
[9] = Cmax in Sprague-Dawley rat at 40 mg/kg, po by LC-MS/MS method; assay type: ADME, organism-based; design: dose 40 mg/kg, route oral; details: in vivo; method in brief: as §2
Syrian golden hamster [10] = assay: Antidyslipidemic activity in high fructose and high-fat diet fed dyslipidemic Syrian golden hamster model assessed as reduction in body weight at 25 mg/kg/day for 7 days; assay type: functional, Mesocricetus auratus; design: scale not given: the % may be the effect or the level left
Method in brief: (§3)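 Syrian golden hamsters fed high-fructose high-fat diet; oral dosing in 1% gum acacia at 10, 30, 100 mg/kg (or 25 mg/kg) for 7 days, sham control given vehicle; plasma TG, cholesterol, LDL-C, HDL-C, glycerol and NEFA (kits), lipoprotein lipase activity and body weight; % change versus HFD control, six hamsters per group.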

Syrian golden hamster [11] = assay: Antidyslipidemic activity in high fructose and high-fat diet fed dyslipidemic Syrian golden hamster model assessed as increase in HDL-cholesterol level at 25 mg/kg/day for 7 days; assay type: functional, Mesocricetus auratus
Syrian golden hamster [12] = assay: Antidyslipidemic activity in high fructose and high-fat diet fed dyslipidemic Syrian golden hamster model assessed as reduction in LDL-cholesterol level at 25 mg/kg/day for 7 days; assay type: functional, Mesocricetus auratus; design: scale not given: the % may be the effect or the level left; method in brief: as §3
Syrian golden hamster [13] = assay: Antidyslipidemic activity in high fructose and high-fat diet fed dyslipidemic Syrian golden hamster model assessed as reduction in cholesterol level at 25 mg/kg/day for 7 days; assay type: functional, Mesocricetus auratus; design: scale not given: the % may be the effect or the level left
Syrian golden hamster [14] = assay: Antidyslipidemic activity in high fructose and high-fat diet fed dyslipidemic Syrian golden hamster model assessed as reduction in triglyceride level at 25 mg/kg/day for 7 days; assay type: functional, Mesocricetus auratus; design: scale not given: the % may be the effect or the level left
Method in brief: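 HFD-fed Syrian golden hamsters, six per group, fed a high-fructose diet. Oral dosing in 1% gum acacia for 7 days. Sham group received vehicle. Plasma TG was measured and body weight tracked. Results given as % change versus HFD control.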

Syrian golden hamster [15] = assay: Antidyslipidemic activity in high fructose and high-fat diet fed dyslipidemic Syrian golden hamster model assessed as reduction in body weight at 100 mg/kg/day for 7 days; assay type: functional, organism-based; details: Mesocricetus auratus; method in brief: as §3
Syrian golden hamster [16] = assay: Antidyslipidemic activity in high fructose and high-fat diet fed dyslipidemic Syrian golden hamster model assessed as increase in HDL-cholesterol level at 100 mg/kg/day for 7 days; assay type: functional, Mesocricetus auratus
Syrian golden hamster [17] = assay: Antidyslipidemic activity in high fructose and high-fat diet fed dyslipidemic Syrian golden hamster model assessed as reduction in LDL-cholesterol level at 100 mg/kg/day for 7 days; assay type: functional, Mesocricetus auratus; design: scale not given: the % may be the effect or the level left; method in brief: as §3
Syrian golden hamster [18] = assay: Antidyslipidemic activity in high fructose and high-fat diet fed dyslipidemic Syrian golden hamster model assessed as reduction in cholesterol level at 100 mg/kg/day for 7 days; assay type: functional, Mesocricetus auratus; design: scale not given: the % may be the effect or the level left
Syrian golden hamster [19] = assay: Antidyslipidemic activity in high fructose and high-fat diet fed dyslipidemic Syrian golden hamster model assessed as reduction in triglyceride level at 100 mg/kg/day for 7 days; assay type: functional, Mesocricetus auratus; design: scale not given: the % may be the effect or the level left; method in brief: as §3
Mus musculus [20] = assay: Reduction in body weight in diabetic C57BL/KsJ db/db mouse model in hyperglycemia at 25 mg/kg, po qd for 10 days relative to untreated control; assay type: functional
Method in brief: (§4)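 db/db mice (C57BL/KsJ, 12−18 weeks, 40−50 g, glucose 200−350 mg/dL), housed at 23 ± 2.0 °C on a 12 h light cycle. Oral dosing daily for 10 days. Blood glucose checked each morning through day 9. Body weight recorded daily from day 1 to day 10. Mean % change versus vehicle, 5 mice per group; Student t test.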

Mus musculus [21] = assay: Antihyperglycemic activity in diabetic C57BL/KsJ db/db mouse model assessed as reduction in plasma insulin level in hyperglycemia at 25 mg/kg, po qd for 10 days; assay type: functional; design: scale not given: the % may be the effect or the level left
Method in brief: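 db/db mice dosed orally every day for 10 days. On day 11, retro-orbital blood was drawn and plasma insulin measured. Mean % change versus vehicle-treated control, 5 mice per group; Student t test.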

Mus musculus [22] = assay: Antidyslipidemic activity in diabetic C57BL/KsJ db/db mouse model assessed as increase in plasma HDL-C/cholesterol ratio at 25 mg/kg, po qd for 10 days; assay type: functional
Method in brief: (§5)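 db/db mice (blood glucose 200−350, TG 170−250, cholesterol 170−250, HDL-C 32−40 mg/dL) dosed orally at 25 mg/kg daily for 10 days; retro-orbital blood taken on day 11 for plasma TG, cholesterol and HDL-C (and HDL-C/CHOL ratio); mean % change versus vehicle control, 5 mice per group; Student t test.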

Mus musculus [23] = assay: Antidyslipidemic activity in diabetic C57BL/KsJ db/db mouse model assessed as reduction in plasma cholesterol level at 25 mg/kg, po qd for 10 days; assay type: functional; design: scale not given: the % may be the effect or the level left; method in brief: as §5
Mus musculus [24] = assay: Antidyslipidemic activity in diabetic C57BL/KsJ db/db mouse model assessed as increase in plasma HDL-cholesterol level at 25 mg/kg, po qd for 10 days; assay type: functional; method in brief: as §5
Mus musculus [25] = assay: Antidyslipidemic activity in diabetic C57BL/KsJ db/db mouse model assessed as reduction in plasma triglyceride level at 25 mg/kg, po qd for 10 days; assay type: functional; design: scale not given: the % may be the effect or the level left; method in brief: as §5
Mus musculus [26] = assay: Antihyperglycemic activity in diabetic C57BL/KsJ db/db mouse model assessed as improvement in glucose tolerance in hyperglycemia at 25 mg/kg, po qd for 10 days; assay type: functional
Method in brief: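 Male/female C57BL/KsJ db/db mice, 12−18 weeks, 40−50 g, selected for glucose 200−350 mg/dL. Oral dosing daily for 10 days. OGTT on day 10 after an overnight fast: compound at −30 min, then 3 g/kg oral glucose at 0 min. Glucose read at 30, 60, 90 and 120 min. AUC taken versus vehicle, 5 mice per group.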

Mus musculus [27] = assay: Antihyperglycemic activity in diabetic C57BL/KsJ db/db mouse model assessed as reduction in hyperglycemia at 25 mg/kg, po qd for 10 days; assay type: functional; design: scale not given: the % may be the effect or the level left; method in brief: as §4
Rattus norvegicus [28] = assay: Antihyperlipidemic activity in Triton-induced dyslipidemic Wistar rat model assessed as reduction in phospholipid level at 100 mg/kg, po; assay type: functional; design: scale not given: the % may be the effect or the level left
Method in brief: (§6)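 Male Wistar rats, 8−10 weeks, about 160 g, fed normal pellet diet. Triton X-100 given at 400 mg/kg ip; compound given orally in 1% gum acacia. Retro-orbital blood taken 18 h after Triton and serum separated at 1500g for 10 min. TG and cholesterol measured by kit. Mean % change versus dyslipidemic control, 5 animals.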

Rattus norvegicus [29] = assay: Antihyperlipidemic activity in Triton-induced dyslipidemic Wistar rat model assessed as reduction in cholesterol level at 100 mg/kg, po; assay type: functional; design: scale not given: the % may be the effect or the level left; method in brief: as §6
Rattus norvegicus [30] = assay: Antihyperlipidemic activity in Triton-induced dyslipidemic Wistar rat model assessed as reduction in triglyceride level at 100 mg/kg, po; assay type: functional; design: scale not given: the % may be the effect or the level left; method in brief: as §6
[31] = Oral bioavailability in Sprague-Dawley rat at 40 mg/kg by LC-MS/MS method; assay type: ADME, organism-based; details: in vivo; method in brief: as §2
[32] = Elimination half life in Sprague-Dawley rat at 10 mg/kg, iv by LC-MS/MS method; assay type: ADME, organism-based; design: dose 10 mg/kg, route intravenous; details: in vivo, read-out: beta t1/2 (converted); method in brief: as §1
[33] = Elimination half life in Sprague-Dawley rat at 40 mg/kg, po by LC-MS/MS method; assay type: ADME, organism-based; design: dose 40 mg/kg, route oral; details: in vivo, read-out: beta t1/2 (converted); method in brief: as §2
Rattus norvegicus [34] = assay: AUC in Sprague-Dawley rat at 10 mg/kg, iv by LC-MS/MS method; details: in vivo
Rattus norvegicus [35] = assay: AUC in Sprague-Dawley rat at 40 mg/kg, po by LC-MS/MS method; details: in vivo

Compound `CC(C)(C)NCC(O)COc1ccc2c(=O)cc(-c3cc(OCc4ccccc4)cc(OCc4ccccc4)c3)oc2c1` (racemic) has a Vd [1] of 69.4 L/kg, a Vd (Rattus norvegicus [2]) of 96.73 L/kg and an MRT [3] of 22.8 h. The MRT [4] was 43.2 h, the clearance [5] was 3.65 L/h/kg and the CL/F [6] was 3.42 L/h/kg. For the same compound, the Tmax [7] was 8 h, the Cmax [8] was 0.998 µg/mL and the Cmax [9] was 0.0609 µg/mL. It also gave an Activity (Syrian golden hamster [10]) of 8.89%, an Activity (Syrian golden hamster [11]) of 13.3% and an Activity (Syrian golden hamster [12]) of 23.3%. The Activity (Syrian golden hamster [13]) was 15.3%, the Activity (Syrian golden hamster [14]) was 22.2% and the Activity (Syrian golden hamster [15]) was “Active”. For the same compound, the Activity (Syrian golden hamster [16]) was 20%, the Activity (Syrian golden hamster [17]) was 61.9% and the Activity (Syrian golden hamster [18]) was 22.9%. For the same compound, the Activity (Syrian golden hamster [19]) was 61.5%, the Activity (Mus musculus [20]) was “inactive” and the Activity (Mus musculus [21]) was 30.6%. For the same compound, the “Percent increase in HDL-C/cholesterol ratio vs vehicle” value (Mus musculus [22]) was 55.7, the Activity (Mus musculus [23]) was 22.3% and the Activity (Mus musculus [24]) was 20.9%. It also gave an Activity (Mus musculus [25]) of 20.1%, an Activity (Mus musculus [26]) of 25.9% and an Activity (Mus musculus [27]) of 38.3%. The Activity (Rattus norvegicus [28]) was 18%, the Activity (Rattus norvegicus [29]) was 21% and the Activity (Rattus norvegicus [30]) was 9%. For the same compound, the bioavailability [31] was 29.5%, the half-life [32] was 16.3 h and the half-life [33] was 19.6 h. The AUC (Rattus norvegicus [34]) was 2.7175 µg·h/mL and the AUC (Rattus norvegicus [35]) was 3.46928 µg·h/mL.
